Results collected from several papers.
Protocols differ between the studies behind these lines.
CYP2E1: Cytochrome P450 2E1 (CYP2E1, Homo sapiens, UniProt P05181)

| SMILES | tested on | assay | test system | setting | endpoint | value |
| --- | --- | --- | --- | --- | --- | --- |
| O=C(CN1C(=O)Cc2c([nH]c3ccc(Br)cc23)-c2ccc(Cl)cc21)N1CCCC1 | J774 | cell growth or viability, WST-1 |  | 24 h | CC50 | ≤ 100 µM |
| Cn1ccc(COc2cnc(C(N)=O)cc2-c2ccc(O[11CH3])cc2F)n1 |  |  | male mouse, lung | intravenous, 2.5 MBq, 5 min | tracer uptake | 2.61 %ID/g |
| CC1COc2ccccc2N1C(=O)C(Cl)Cl (centres unmarked) |  | metabolic stability | male monkey, liver microsomes | 5 µM, pH 7.4 | microsomal CLint | 900 µL/min/mg |
| CN(C)C(=O)CN1C(=O)Cc2c([nH]c3ccc(Br)cc23)-c2ccc(Cl)cc21 | J774 | cell growth or viability, WST-1 |  | 24 h | CC50 | ≥ 100 µM |
| O=C(CCCCCCC(=O)Nc1ccc(CC[18F])cc1)NO |  |  | male nude mouse, stomach | intravenous, 1 h, tumour-bearing | tracer uptake | 1.5 %ID/g |
| O=c1[nH]c2cc(-c3ccccc3)sc2c(=O)n1O | HFF | cell growth or viability, MTS |  | 10 µM, 7 days | viability | 85% |
| CC(C)(C)NC(=O)CN1C(=O)Cc2c([nH]c3ccc(Br)cc23)-c2ccc(Cl)cc21 | J774 | cell growth or viability, WST-1 |  | 24 h | CC50 | ≥ 100 µM |
| Cc1csc2c(=O)n(O)c(=O)[nH]c12 | HFF | cell growth or viability, MTS |  | 10 µM, 7 days | viability | 122% |
| C[C@@H](c1ccc2nccn2c1)n1nnc2ncc(-c3cnn(C)c3)nc21 | CYP2E1 | enzyme activity, inhibitor | human, liver microsomes | pH 7.4 | IC50 | 100 µM |
| CCc1cc(/C(C)=N/OCc2ccc(C3CCCCC3)c(C(F)(F)F)c2)ccc1CN1CC(C(=O)O)C1 | CYP2E1 | enzyme activity, inhibitor | human, liver microsomes | 100 µM, 20 min | inhibition | 32.6% |
| Cc1c(C(=O)O)sc2[nH]c(=O)n(O)c(=O)c12 | HFF | cell growth or viability, MTS |  | 10 µM, 7 days | viability | 94% |
| CCN(CC)C(=S)S | CYP2E1 | enzyme activity, inhibitor | human, liver microsomes | 50 µM | inhibition | 75% |
| O=c1[nH]c2sc(-c3ccc(Cl)cc3)cc2c(=O)n1O | HFF | cell growth or viability, MTS |  | 10 µM, 7 days | viability | 101% |
| Nc1ccc(C=Cc2ccc([125I])cc2)cc1 |  |  | Swiss mouse, brain | intravenous, 5 µCi, 2 h | tracer uptake | 1.12 %ID/g |
| O=c1[nH]c2cc(-c3ccc(F)cc3)sc2c(=O)n1O | HFF | cell growth or viability, MTS |  | 10 µM, 7 days | viability | 61% |
| CCN(CC)C(=O)CN1C(=O)Cc2c([nH]c3ccc(Br)cc23)-c2ccc(Cl)cc21 | J774 | cell growth or viability, WST-1 |  | 24 h | CC50 | ≥ 100 µM |
| Nn1nnc2ccccc21 | CYP2E1 | enzyme activity, inhibitor, HPLC |  |  | IC50 | 37.7 µM |
